# Compound activity (PubChem)
# A selection: hits, their analogues and other compounds. The true share with any hit is near 2.1%.
# TNF necrop inh: inhibitors of TNF-alpha induced necroptosis in Jurkat FADD-/- cells. activation (protection from cell death), % at 10 µM. Jurkat FADD-/- TNF necroptosis rescue, ATP luminescence, 24 h; 0 = TNF only, 100 = no-TNF cells. 0.068% of 220,000 active;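 active = activation, meaning protection from cell death, of at least 50% relative to plate controls; inactive = activation below 50%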;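 note: necroptosis triggered by 40 ng/mL TNF-alpha added together with compound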
# Runt-SMMHC FRET: inhibitors of human RUNX1 Runt domain binding to CBFb-SMMHC; Q01196+Q13951; Cerulean-Runt/Venus-CBFb-SMMHC FRET ratio 530/480, 1 h; inhibition, % at 20 µM; 0.74% of 220,000 active; AID 1434;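 active = mean inhibition across duplicate retests at 20 µM reaching about 50%, limit read from the data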;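 note: inhibitors lower the FRET ratio by blocking Runt binding to CBFb-SMMHC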
# RanGTP-Impb inh: disruptors of Ran-importin-beta complex formation – biochemical, FRET, CFP-Ran, YFP-importin-beta, homogeneous, primary screen | AID 2216 | inhibition, % (concentration not given with the values) | 1.1% of 300,000 active | cell-free CFP-Ran/YFP-importin-beta FRET ratio;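 active = more than half of the replicate wells show a fall in the fluorescence ratio signal beyond about 16%, limit read from the data, passing the limit was not always enough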
# zVAD death inh: blocks zVAD induced death of L929 cells. L929 zVAD necroptosis rescue, ATP luminescence, 24 h; with zVAD 60 µM. viability rescue, % at 10 µM. 0.38% of 220,000 active. AID 1377;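 active = activation, scaled between plate controls, above about 75%, limit read from the data; inactive = activation under that limit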
# Hck Nef HTS: human Hck-Nef kinase inhibition. P08631. 0.68% of 220,000 active. Recombinant Hck-YEEI plus Nef, Z-Lyte FRET kinase assay. inhibition, % at 20 µM;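 active = Hck-Nef kinase inhibition above about 50%, limit read from the data; inactive = inhibition below that limit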
# Target sequence (P08631 whole entry, looked up): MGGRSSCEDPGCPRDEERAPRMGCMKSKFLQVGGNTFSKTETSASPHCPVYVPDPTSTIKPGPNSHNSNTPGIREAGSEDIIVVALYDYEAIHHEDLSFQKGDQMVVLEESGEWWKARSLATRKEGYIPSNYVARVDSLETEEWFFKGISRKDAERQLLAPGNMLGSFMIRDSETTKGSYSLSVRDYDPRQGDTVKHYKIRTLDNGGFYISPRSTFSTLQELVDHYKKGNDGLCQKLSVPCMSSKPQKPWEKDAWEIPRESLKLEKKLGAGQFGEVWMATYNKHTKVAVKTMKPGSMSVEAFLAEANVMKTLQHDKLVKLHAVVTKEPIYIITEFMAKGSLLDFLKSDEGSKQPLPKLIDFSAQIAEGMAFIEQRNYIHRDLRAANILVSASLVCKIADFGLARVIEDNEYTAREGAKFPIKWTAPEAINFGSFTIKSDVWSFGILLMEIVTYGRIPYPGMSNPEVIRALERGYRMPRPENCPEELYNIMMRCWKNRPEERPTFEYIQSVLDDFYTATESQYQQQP
# Runt-CBFb FRET: blocks binding of human RUNX1 Runt domain to CBFb. Q01196+Q13951. inhibition, % at 20 µM. Cerulean-Runt/Venus-CBFb FRET ratio 530/480, 1 h. AID 1496. 0.46% of 220,000 active;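 active = inhibition over about 50% at 20 µM in the single-dose screen, limit read from the data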
#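 Assay system: Cerulean-Runt domain / Medium: Tris 50 mM pH 7.5, KCl, K2SO4, 0.01% BSA / Timing: protein complex preformed 1 h, compound exposure 1 h, room temperature, dark / Measured by: FRET, excitation 422 nm, emission at 530 and 480 nm / Evaluation: loss of energy transfer signal / Control set: 5 µM unlabeled CBFb as full-inhibition high control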
# YIC FRET counter: counter-screen YIC FRET for RanGTP-importin-beta inhibitors | 40% of 1,000 active | AID 435026 | Purified YIC probe, intramolecular FRET ratio YFP/CFP | IC50, µM | shares compounds with RanGTP-Impb inh;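 active = fitted half-maximal inhibitory concentration no more than tenfold above the top dose tested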
# Numbers stand for hits; 0 = inactive; ? = inconclusive; - = no result given.
SMILES,TNF necrop inh,Runt-SMMHC FRET,RanGTP-Impb inh,zVAD death inh,Hck Nef HTS,Runt-CBFb FRET,YIC FRET counter
CNC(=S)Nc1ccc(C(N)=O)cc1,0,0,27,0,0,0,0
Cc1ccc2cc(C#N)c(N3CCCC3)nc2c1C,0,53,26,0,0,0,5.3
O=C(O)c1cn(Cc2cccnc2)c(=O)c2ccccc12,0,0,18,0,0,0,0
CN(C)c1nc2n(c(=O)n1)CCS2,0,0,0,0,0,0,-
Cc1cc(C)c2c(N)c(C(=O)NN3CC(=O)N(c4ccccc4F)CC3=O)sc2n1,0,0,16,0,0,0,0
CCn1c(SCC(=O)N(Cc2ccccc2)C2CCS(=O)(=O)C2)nc2ccccc2c1=O (stereo unspecified),0,0,20,0,0,0,0
NS(=O)(=O)c1ccc(CCNC(=O)C2CCN(S(=O)(=O)c3ccc(Br)s3)CC2)cc1,0,0,24,0,0,0,0
COc1ccc(N2C(=O)CC(C#N)=C2N)cc1,0,0,18,0,0,0,0
O=C(c1cccc(Cl)c1)N1CCCC(C(=O)N2CCN(c3ccccc3)CC2)C1 (stereo unspecified),-,-,0,-,-,-,-
Cc1ccc2nc3c(cc(C#N)c(=N)n3CCCN3CCOCC3)c(=O)n2c1,0,-,-,0,0,-,-
CCCOC(=O)CSC1=C(C#N)C(c2ccccc2OCC)C(C#N)C(=O)N1 (stereo unspecified),0,0,21,0,0,0,0
COc1ccc(C(=O)N/N=C/c2ccc(N(C)c3ccccc3)cc2)cc1,-,-,0,-,-,-,-
CCn1c(C(=O)Nc2ccsc2C(=O)OC)cc2sc(Cl)cc21,0,0,20,0,0,0,47
COc1ccc(C(=O)N(C)Cc2ccccn2)cc1OC1CCN(C(C)C)CC1,-,-,0,-,-,-,-
CC(C)Sc1n[nH]c(=O)n1-c1ccccc1,0,0,?,0,0,0,-
COc1ccc(CC(=O)NNC(=O)c2c(-c3ccccc3Cl)noc2C)cc1OC,0,0,0,0,0,0,-
CCOC(=O)N1CCN(C(=O)c2ccc3nc(-c4ccccc4)c(-c4ccccc4)nc3c2)CC1,-,-,0,-,-,-,-
Cc1cccc2cc3c(NC(=O)CC(C)C)nn(C)c3nc12,0,0,0,0,0,0,-
Cc1cc(Nc2ccccc2)nc2cc(O)ccc12,0,64,18,-,0,0,49
COC(=O)c1cccnc1NC(=S)NNC(=O)c1ccccc1,0,0,27,0,0,0,0
Cc1ccc(S(=O)(=O)N(OCc2ccccc2)C(C)C(=O)O)cc1 (stereo unspecified),-,-,0,-,-,-,-
CN(C)c1nc(-c2ccccc2)cc(C(F)(F)F)c1C#N,0,95,29,0,0,0,10
Cc1cc(OC(C)C(=O)Nc2ccncc2)ccc1Cl (stereo unspecified),-,-,0,-,-,-,-
CC(=O)Nc1cccc(C(=O)N/N=C/c2ccc(F)cc2)c1,0,0,22,0,0,0,0
Cc1ccc(C2C(C#N)=C(N)N(c3cccnc3)C3=C2C(=O)CCC3)c(C)c1 (stereo unspecified),0,0,30,0,0,0,0
SMILES,TNF necrop inh,Runt-SMMHC FRET,RanGTP-Impb inh,zVAD death inh,Hck Nef HTS,Runt-CBFb FRET,YIC FRET counter
Cc1ccc(-n2c(=O)c(C#N)cc3c(=O)n4ccccc4nc32)cc1,0,60,44,0,94,0,0.72
COc1cccc(NC(=O)Nc2ccc3c(c2)N(C)C(=O)CS3)c1,0,0,20,0,0,0,0
CCOC(=O)C1CCN(C(=O)COC(=O)c2ccc(=O)n(Cc3ccccc3)n2)CC1,-,-,0,-,-,-,-
COc1ccc(C(=O)/C=C(\C)NCc2ccc3c(c2)OCO3)cc1,0,0,24,0,0,0,0
CN1CCN(c2cc(=O)n(C3CCCCC3)c(=O)[nH]2)CC1,0,0,0,0,0,0,-
COc1ccc(NC(=O)c2ccc(Cl)c(NC(=O)c3ccncc3)c2)cc1,0,0,0,0,0,0,-
CC(C)CN1C(=O)c2ccc(C(=O)Nc3nccs3)cc2C1=O,0,0,0,0,0,0,-
O=C(CCn1ccnc1)Nc1ccc2ccccc2c1,0,0,0,0,0,0,-
COc1ccc(CCC(=O)NC2CCC(C)CC2)cc1 (stereo unspecified),-,-,0,-,-,-,-
COc1cc2cc(C(N)=O)c(N)nc2cc1OC,0,79,49,0,0,101,10
CC(C)N1CCC(NC(=O)Nc2ccc3c(c2)OCO3)CC1,0,0,0,0,0,0,-
COc1cccc2cc(C(=O)NCc3ccco3)c(=Nc3ccc(C(=O)O)cc3)oc12,0,0,0,0,0,0,-
Cc1cc2oc(=O)cc(CN3CCN(C/C=C/c4ccccc4)CC3)c2cc1O,0,0,0,0,0,0,-
CC(=O)Nc1ccc(NC(=O)CSc2nnc(-c3cccs3)n2N)cc1,-,-,0,-,-,-,-
Clc1ccc(-c2csc(-c3cccnc3)n2)s1,0,0,0,0,0,0,-
CN(C(=S)Oc1ccc(C(=O)Nc2ccccc2)cc1)c1ccccc1,0,0,0,0,0,0,-
COc1ccc(NC(=O)c2cc3ccc(O)cc3o/c2=N\O)cc1,-,-,28,-,-,-,51
CN(CCOc1ccccc1)CC(=O)Nc1ccc(Cl)cc1[N+](=O)[O-],0,0,35,0,0,0,0
N#C/C(=C\N1CCN(Cc2ccc3c(c2)OCO3)CC1)c1nc2ccccc2s1,0,0,20,0,0,0,0
c1ccc2nc(N3CCN(Cc4ccc5c(c4)OCO5)CC3)cnc2c1,0,0,0,0,0,0,-
Cc1cc(Cl)ccc1C(=O)C1CCCN(C(=O)c2n[nH]c3c2CCCC3)C1 (stereo unspecified),0,0,21,0,0,0,0
Cc1cc(C)c(S(=O)(=O)N2CCCCC2CCNC(=O)C(=O)NCCN2CCOCC2)c(C)c1 (stereo unspecified),-,-,0,-,-,-,-
CCOc1ccc(NC(=O)C2CCC(CNc3c(N4CCC(C)CC4)c(=O)c3=O)CC2)cc1 (stereo unspecified),0,0,0,0,0,0,-
CCCCN(CCCC)C1=Nc2ccccc2N/C1=C(/C#N)C(=O)OCC,0,0,0,0,0,0,-
Cc1cc(NC(=O)c2sc3ccccc3c2O)no1,-,-,17,-,-,-,?
CC(=O)[C@@H]1[C@@H](C)N(Cc2ccccc2)C(=O)N[C@H]1c1cccc(C(F)(F)F)c1,0,0,20,0,0,0,0
